Here are results for 20 compounds from ChEMBL document CHEMBL4811313, “Himalaquinones A-G, Angucyclinone-Derived Metabolites Produced by the Himalayan Isolate Streptomyces sp. PU-MM59” (J Nat Prod, 2021).

Data set [1] can be described thus: Toxicity in axolotl embryo at 10 uM after 7 days by tail regeneration assay. The conditions noted are these: ambystoma mexicanum, 168 h, time 7 day. The gist of the method: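 Stage 42 axolotl embryos were hatched manually, anesthetized with benzocaine and given 2 mm tail amputations. They were reared at 18–19 °C in artificial pond water with compound (10 μM; one compound at 1.0 μM) in 0.1% final DMSO. Regeneration was imaged at 0 and 7 days postamputation. DMSO was the negative control and geldanamycin the positive control.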

Data set [2] has as its system PC-3. Briefly: Cytotoxicity against human PC3 cells assessed as reduction in cell viability at 80 uM after 72 hrs by resazurin dye based fluorescence analysis. The format is functional. The gist of the method:
(§1)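 A549 (non-small-cell lung) and PC3 (prostate) human cancer cells from ATCC. Viability was read after 72 h, in triplicate. Runs were either a single 80 μM concentration or a dose-response. Actinomycin D served as the positive control.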

In a further data set the test system is Saccharomyces cerevisiae. Nature of the data set: Antifungal activity against Saccharomyces cerevisiae ATCC 204508 at <= 133 uM after 16 hrs. Type of data set: functional, organism-based. The conditions noted are these: dose microM <=133, time 16.0 hrs. The gist of the method:
(§2)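 Microbial strains from ATCC or NRRL, tested in triplicate with a top concentration of 133 μM. Positive controls were kanamycin and ampicillin (S. aureus, M. luteus, S. enterica, E. coli) and amphotericin B (S. cerevisiae).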

For data set [3], the system named is A549. Briefly: Cytotoxicity against human A549 cells assessed as reduction in cell viability at 80 uM after 72 hrs by resazurin dye based fluorescence analysis. The format is functional. The gist of the method:
as §1

Another data set has as its system Staphylococcus aureus. Nature of the data set: Antibacterial activity against Staphylococcus aureus ATCC 6538 at <= 133 uM incubated for 16 hrs. The format is functional, organism-based. The conditions noted are these: dose microM <=133, time 16.0 hrs. The gist of the method: as §2
A further data set has as its system Mycolicibacterium aurum. Nature of the data set: Antibacterial activity against Mycobacterium aurum ATCC 23366 at <= 133 uM incubated for 16 hrs. The format is functional, organism-based. Conditions: dose microM <=133, time 16.0 hrs. The gist of the method:
as §2

A further data set concerns Bacillus spizizenii. Briefly: Antibacterial activity against Bacillus subtilis ATCC 6633 at <= 133 uM incubated for 16 hrs. Type of data set: functional, organism-based. Conditions: dose microM <=133, time 16.0 hrs. The gist of the method:
as §2

For a further data set, the system named is Escherichia coli. Briefly: Antibacterial activity against Escherichia coli NRRL B-3708 at <= 133 uM incubated for 16 hrs. The format is functional, organism-based. Conditions: dose microM <=133, time 16.0 hrs. The gist of the method:
as §2

Another data set deals with Micrococcus luteus. Nature of the data set: Antibacterial activity against Micrococcus luteus NRRL B-287 at <= 133 uM incubated for 16 hrs. Type of data set: functional, organism-based. Conditions: dose microM <=133, time 16.0 hrs. The gist of the method:
as §2

A further data set has as its system Salmonella enterica. Nature of the data set: Antibacterial activity against Salmonella enterica ATCC 10708 at <= 133 uM incubated for 16 hrs. Type of data set: functional, organism-based. The conditions noted are these: dose microM <=133, time 16.0 hrs. The gist of the method: as §2
Data set [4] relates to PC-3. Nature of the data set: Cytotoxicity against human PC3 cells assessed as reduction in cell viability after 72 hrs by resazurin dye based fluorescence analysis. Type of data set: functional. The conditions noted are these: PC-3, 72 h. The gist of the method: as §1
For data set [5], the target named is Eukaryotic translation initiation factor 4E-binding protein 1 (Homo sapiens) (UniProt Q13541). Nature of the data set: Inhibition of 4E-BP1 phosphorylation in human HCT116 cells at 2 uM after 6 hrs by Western blot analysis. Type of data set: cell-based. Conditions: HCT-116. The gist of the method:
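HCT116 cells were treated 6 h with 2 μM compound or with DMSO as negative control. Lysate was run on SDS-PAGE, blotted to PVDF and probed for phospho-4E-BP1 (Thr37/46, Ser65, Thr70), with chemiluminescent detection.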

The test system of data set [6] is A549. Briefly: Cytotoxicity against human A549 cells assessed as reduction in cell viability after 72 hrs by resazurin dye based fluorescence analysis. Type of data set: functional. The conditions noted are these: A549, 72 h. The gist of the method:
as §1

SMILES strings stand for the structures. pIC50: −log10 of the molar value. Activity calls are given as the source filed them. The calls are words filed in the database; no cut-off is given here.

Chain of Eukaryotic translation initiation factor 4E-binding protein 1 (Homo sapiens) (Q13541 whole entry): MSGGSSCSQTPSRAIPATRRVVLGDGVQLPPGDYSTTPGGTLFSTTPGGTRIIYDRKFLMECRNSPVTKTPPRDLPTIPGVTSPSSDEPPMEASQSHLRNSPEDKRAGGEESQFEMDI

With `C[C@@H]1O[C@@H](O[C@@H]2C[C@H](c3ccc4c(c3O)C(=O)C3=C(C4=O)[C@@]4(O[C@H]5CC[C@H](O)[C@H](C)O5)C(=O)C[C@](C)(O)C[C@@]4(O)C=C3)O[C@H](C)[C@H]2O)CC[C@@H]1O[C@H]1C[C@@H](O)[C@H](O)[C@@H](C)O1`, the Activity entry in data set [1] is “Non-Toxic”.

`COC(=O)C/C(C)=C\c1c(O)cc2c(c1O)C(=O)c1cccc(O)c1C2=O`: the outcome in the data set on PC-3 [2], in the data set on Saccharomyces cerevisiae, in the data set on A549 [3], with Staphylococcus aureus, in the data set with Mycolicibacterium aurum and in the data set with Bacillus spizizenii was inactive. The outcome with Escherichia coli, in the data set with Micrococcus luteus and with Salmonella enterica was inactive.

As for `C[C@@H]1O[C@H]2O[C@H]3[C@@H](C)O[C@@H](c4ccc5c(c4O)C(=O)C4=C(C5=O)[C@@]5(O)C(=O)C[C@](C)(O[C@H]6CC[C@H](O[C@H]7CC[C@H](O)[C@H](C)O7)[C@H](C)O6)C[C@@]5(O)C=C4)C[C@H]3O[C@H]2CC1=O`, the negative-log IC50 (pIC50) in the data set with PC-3 [4] and with A549 [6] was above 6.30 throughout. The inhibition entry in data set [5] is “Active”. Moreover, the Activity entry in data set [1] is listed as “Non-Toxic”.

Take `COc1cccc2c1C(=O)c1ccc(/C=C(\C)CC(=O)O)c(O)c1C2=O`: the outcome in the data set with PC-3 [2], in the data set on Saccharomyces cerevisiae, in the data set with A549 [3], in the data set on Staphylococcus aureus, in the data set on Mycolicibacterium aurum and in the data set on Bacillus spizizenii was inactive. The result with Escherichia coli, in the data set with Micrococcus luteus and in the data set with Salmonella enterica was inactive.

For `Cc1cc(O)c2c3c(ccc2c1)C(=O)c1c(O[C@H]2C[C@@H](O)[C@H](O[C@H]4C[C@@H](O[C@H]5CC[C@H](O[C@H]6CC[C@H](O[C@H]7C[C@@H](O[C@H]8CC[C@H](O)[C@H](C)O8)[C@H](O)[C@@H](C)O7)[C@@H](C)O6)[C@H](C)O5)[C@H](O)[C@@H](C)O4)[C@@H](C)O2)cccc1C3=O`, the negative-log IC50 (pIC50) with PC-3 [4] and with A549 [6] was above 6.30 in each case. For the same compound, the inhibition result in data set [5] was “Active”.

As to `Cc1cc(O)c2c3c(ccc2c1)C(=O)c1c(O[C@H]2C[C@@H](O)[C@H](O[C@H]4C[C@@H](O[C@H]5CC[C@H](O[C@H]6C[C@@H](O)[C@H](O[C@H]7C[C@@H](O)[C@H](O)[C@@H](C)O7)[C@@H](C)O6)[C@H](C)O5)[C@H](O)[C@@H](C)O4)[C@@H](C)O2)cccc1C3=O` [LANDOMYCIN M], in [1], the Activity entry is listed as “Toxic”.

Consider `Cc1cc(O)c2c3c(ccc2c1)C(=O)c1c(O[C@H]2C[C@@H](O)[C@H](O[C@H]4C[C@@H](O)[C@H](O)[C@@H](C)O4)[C@@H](C)O2)cccc1C3=O` [LANDOMYCIN O], for which the Activity entry in data set [1] was “Toxic”.

With `Cc1cc(O)c2c(c1)C[C@@H](O)C1=C2C(=O)c2c(O)ccc(O[C@H]3C[C@@H](O)[C@H](O[C@H]4C[C@@H](O[C@H]5CC[C@H](O[C@H]6C[C@@H](O)[C@H](O[C@H]7C[C@@H](O[C@H]8CC[C@H](O)[C@H](C)O8)[C@H](O)[C@@H](C)O7)[C@@H](C)O6)[C@H](C)O5)[C@H](O)[C@@H](C)O4)[C@@H](C)O3)c2C1=O` [LANDOMYCIN A], the negative logarithm of the IC50 (pIC50) in the data set with PC-3 [4] and in the data set with A549 [6] was above 6.30 throughout. The inhibition result in data set [5] was “Active”.

With `COc1cccc2c1C(=O)c1cc(O)c(/C=C(/C)CC(=O)O)c(O)c1C2=O`, the result with PC-3 [2], in the data set on Saccharomyces cerevisiae, in the data set on A549 [3], with Staphylococcus aureus, in the data set on Mycolicibacterium aurum and in the data set with Bacillus spizizenii was inactive. The result with Escherichia coli, in the data set on Micrococcus luteus and with Salmonella enterica was inactive.

Take `C[C@@H]1O[C@@H](O[C@H]2CC[C@H](O[C@@]3(C)CC(=O)[C@]4(O)C5=C(C=C[C@]4(O)C3)C(=O)c3c(ccc([C@H]4C[C@@H](O)[C@H](O[C@@H]6O[C@@H](C)C(=O)C=C6N)[C@@H](C)O4)c3O)C5=O)O[C@H]2C)C=CC1=O` [SAQUAYAMYCIN I]: the Activity entry in data set [1] is on record as “Non-Toxic”.

For the compound `C[C@@H]1O[C@@H](O[C@H]2CC[C@H](O[C@@]3(C)CC(=O)[C@]4(O)C5=C(C=C[C@]4(O)C3)C(=O)c3c(ccc([C@H]4C[C@@H](O)[C@H](O[C@H]6CC[C@H](O)[C@H](C)O6)[C@@H](C)O4)c3O)C5=O)O[C@H]2C)C=CC1=O` [SAQUAYAMYCIN K], the pIC50 with PC-3 [4] and in the data set with A549 [6] was above 6.30 each time. Moreover, the inhibition result in data set [5] is “Active”.

`C[C@@H]1O[C@@H](O[C@H]2CC[C@H](O[C@@]3(C)CC(=O)[C@]4(O)C5=C(C=C[C@]4(O)C3)C(=O)c3c(ccc([C@H]4C[C@H]6O[C@H]7CC(=O)[C@H](C)O[C@H]7O[C@H]6[C@@H](C)O4)c3O)C5=O)O[C@H]2C)C(N)=CC1=O`: the Activity entry in data set [1] is recorded as “Non-Toxic”.

As to `C[C@@H]1O[C@H]2O[C@H]3[C@@H](C)O[C@@H](c4ccc5c(c4O)C(=O)C4=C(C5=O)[C@@]5(O)C(=O)C[C@](C)(O)C[C@@]5(O)C=C4)C[C@H]3O[C@H]2CC1=O`, the Activity result in [1] is “Non-Toxic”.

In the case of `CC(=O)OC(=O)C(O)/C(C)=C\c1c(O)cc2c(c1O)C(=O)c1cccc(O)c1C2=O` (stereo not drawn), the result with PC-3 [2], with Saccharomyces cerevisiae, in the data set on A549 [3], in the data set with Staphylococcus aureus, in the data set on Mycolicibacterium aurum and in the data set on Bacillus spizizenii was inactive. Moreover, the outcome with Escherichia coli, in the data set with Micrococcus luteus and in the data set with Salmonella enterica was inactive.

For the compound `C[C@@H]1O[C@@H](O[C@H]2CC[C@H](O[C@@]3(C)CC(=O)[C@]4(O)C5=C(C=C[C@]4(O)C3)C(=O)c3c(ccc([C@H]4C[C@H]6O[C@H]7CC(=O)[C@H](C)O[C@H]7O[C@H]6[C@@H](C)O4)c3O)C5=O)O[C@H]2C)C=CC1=O`, the pIC50 in the data set on PC-3 [4] and in the data set on A549 [6] was above 6.30 each time. In addition, the inhibition result in data set [5] was “Active”.

On to `COc1cccc2c1C(=O)c1ccc(/C=C(/C)CC(=O)O)c(O)c1C2=O`, for which the result with PC-3 [2], with Saccharomyces cerevisiae, in the data set on A549 [3], in the data set with Staphylococcus aureus, in the data set on Mycolicibacterium aurum and in the data set on Bacillus spizizenii was inactive. In addition, the outcome in the data set with Escherichia coli, in the data set with Micrococcus luteus and with Salmonella enterica was inactive.

On to `Cc1cc(O)c2c(c1)C[C@@H](O)C1=C2C(=O)c2cccc(O[C@H]3C[C@@H](O)[C@H](O[C@H]4C[C@@H](O[C@H]5CC[C@H](O[C@H]6CC[C@H](O[C@H]7C[C@@H](O[C@H]8CC[C@H](O)[C@H](C)O8)[C@H](O)[C@@H](C)O7)[C@@H](C)O6)[C@H](C)O5)[C@H](O)[C@@H](C)O4)[C@@H](C)O3)c2C1=O`, for which the pIC50 with PC-3 [4] and in the data set with A549 [6] was above 6.30 throughout. Besides, the inhibition result in [5] was “Active”.

On to `Cc1cc(O)c2c(c1)C[C@@H](O)C1=C2C(=O)c2cccc(O[C@H]3C[C@@H](O)[C@H](O[C@H]4C[C@@H](O[C@H]5CC[C@H](O[C@H]6C[C@@H](O)[C@H](O[C@H]7C[C@@H](O)[C@H](O)[C@@H](C)O7)[C@@H](C)O6)[C@H](C)O5)[C@H](O)[C@@H](C)O4)[C@@H](C)O3)c2C1=O` [LANDOMYCIN V], for which the Activity result in [1] is reported as “Toxic”.

Consider `C[C@@H]1O[C@@H](O[C@H]2CC[C@H](O[C@@]3(C)CC(=O)[C@]4(O)C5=C(C=C[C@]4(O)C3)C(=O)c3c(ccc([C@H]4C[C@@H](O)[C@H](O)[C@@H](C)O4)c3O)C5=O)O[C@H]2C)C=CC1=O` [SAQUAYAMYCIN G], for which the Activity entry in data set [1] is listed as “Non-Toxic”.

For `COc1cccc2c1C(=O)C1=C(C2=O)c2c(O)cc(C)cc2[C@@H](O)[C@H]1O`, the result in the data set with Saccharomyces cerevisiae, in the data set with Staphylococcus aureus, with Mycolicibacterium aurum, in the data set on Bacillus spizizenii, in the data set with Escherichia coli and in the data set with Micrococcus luteus was inactive. In addition, the outcome in the data set with Salmonella enterica was inactive. Besides, the pIC50 in the data set on PC-3 [4] is 6.49; in the data set on A549 [6], 5.73. Also, in [5], the inhibition result was “inactive”. Besides, in [1], the Activity entry is recorded as “Non-Toxic”.
